Source: PubChem BioAssay AID743061 (The Scripps Research Institute Molecular Screening Center, 2013)

target: Methionine--tRNA ligase, mitochondrial (Homo sapiens) (UniProt Q96GW9); experiment: human mtMetRS tRNA charging inhibition – biochemical, radioactivity, round 1, selectivity assay for T. brucei MetRS inhibitor project, late-stage follow-up (AID 743061); settings: recombinant human mtMetRS, [3H]Met tRNA charging, at 10 µM, stronger effect = higher value;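 further: 0% = DMSO with full reaction and 100% = DMSO wells lacking tRNA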
Procedure, shortened: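 Material: Recombinant human mitochondrial methionyl-tRNA synthetase (MetRS) | Medium: pH 8.0 buffer, 2.5 mM ATP | Reagent: [3H]Met 240 nM plus bulk E. coli tRNA | Compound: 10 and 1 µM | Schedule: 15 min compound–enzyme preincubation, then 1 h reaction at room temperature | Measured by: Scintillation counts of TCA-precipitated charged tRNA on filters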

Compound | inhibition [%]
O=C(CN1CCSC1=NCc1ccccc1)c1ccc(Cl)c(Cl)c1 | -25.5
CNC(=S)N(CCc1ccccc1)C1CC(=O)N(c2ccc(Br)cc2)C1=O (centres undefined) | 83.7
O=C1CC(N(CCc2ccccc2)C(=S)Nc2ccccc2)C(=O)N1c1ccc(Br)cc1 (centres undefined) | 25.6
CC(=O)c1ccc(N2CCN(C(=O)CCCn3c(=O)[nH]c4ccc(Br)cc4c3=O)CC2)cc1 | 7.87
COc1cccc(NC(=O)CSc2nnc3c(n2)[nH]c2ccc(C)cc23)c1 | 40.4
CCN(CC)C(=O)C(=O)c1cn(CC(=O)Nc2cccc(C(F)(F)F)c2)c2ccccc12 | 40.8
O=C(Cn1cc(C(=O)C(=O)N2CCOCC2)c2ccccc21)NCC1CCCO1 (centres undefined) | 5.42
O=C(NCc1nc2ccccc2[nH]1)C1=C[C@@H](c2ccccc2)C[C@@H](OCc2ccc(CO)cc2)O1 | 15.8
COc1ccccc1NC(=O)Cn1cc(C(=O)C(=O)N2CCOCC2)c2ccccc21 | -8.03
O=C(CC(=O)Nc1cccc(Cl)c1)NN=Cc1ccccc1 | 9.82
CC(=O)c1cn(CC(=O)Nc2cccc(C(F)(F)F)c2)c2ccccc12 | -0.68
O=C(Cn1cc(C(=O)c2ccco2)c2ccccc21)Nc1cccc(C(F)(F)F)c1 | 19.7
COc1ccccc1-n1c(SCC(=O)Nc2ccc(Cl)cc2)nc(O)c(Cc2ccccc2)c1=O | -19.7
Cc1cccc(NC(=O)C2CC(=O)n3c(nc4ccccc43)N2)c1 (centres undefined) | 6.78
O=C(NNC(=O)c1cc(-c2ccc(Cl)c(Cl)c2)nc2ccccc12)Nc1ccccc1 | -11.2
CCOC(=O)N1CCC(Nc2c(Nc3ccc(F)cc3)c(=O)c2=O)CC1 | -4.56
O=C1CC(SCc2nc3ccccc3[nH]2)C(=O)N1c1cccc(Cl)c1 (centres undefined) | -0.68

Compound | inhibition [%]
CCN(CC)C(=O)C(=O)c1cn(CC(=O)N(CC)c2ccccc2)c2ccccc12 | 9.56
COc1ccc(NC(=O)C2CC(=O)n3c(nc4ccccc43)N2)cc1 (centres undefined) | -2.5
O=C(NCc1nc2ccccc2[nH]1)C1=C[C@H](c2ccc3c(c2)OCO3)C[C@H](OCCCCO)O1 | 10.2
O=C(NCc1nc2ccccc2[nH]1)C1=C[C@H](c2ccccc2)C[C@H](OCc2ccc(CO)cc2)O1 | 12.7
COc1ccc(CCN(C(=S)Nc2ccccc2)C2CC(=O)N(c3ccc(Cl)cc3)C2=O)cc1 (centres undefined) | 61.9
CC(CC(=O)Nc1cccc(Br)c1)=NNC(=O)c1ccc(O)cc1O | 4.55
Cn1c(CCNC(=O)c2ccc(Cl)cc2)nc2ccccc21 | 12.5
O=C(C(=O)N1CCOCC1)c1cn(CC(=O)N2CCCc3ccccc32)c2ccccc12 | 3.68
CN1CC(=O)N2C(c3cccc([N+](=O)[O-])c3)c3[nH]c4ccccc4c3C[C@H]2C1=O (some centres undefined) | 14
O=C(C[C@H]1C(=O)N(Cc2ccccc2)C[C@@H]1c1ccc(Br)cc1)Nc1ccc(Br)cc1 | -8.54
Clc1ccc(OCCSCc2nc3ccccc3[nH]2)cc1 | -5.52
Cc1cccc2[nH]c(C3CCCN(C(=O)c4cccc5cccnc45)C3)nc12 (centres undefined) | 2.39
Cc1[nH]c2ccc(Br)cc2c(=O)c1CN1CCCCCC1 | -11
Cc1ccc(NC(=O)CN(C)C(=O)CCSc2ccc(F)cc2)cc1 | -21.5
COc1ccc(CCN(C(=O)c2cccc(F)c2)C2CC(=O)N(c3ccc(Br)cc3)C2=O)cc1 (centres undefined) | 4.36
CN(Cc1cc(Cl)cc(Cl)c1)[C@H]1C[C@H]2c3[nH]c4ccccc4c3CCN2C(=O)[C@H]1CO | 80.3
O=C(N/C(=C\c1cccnc1)c1nc2ccccc2[nH]1)c1cccc(Br)c1 | 4.89
